# In ChEMBL document CHEMBL2396592, “Discovery of Dap-3 polymyxin analogues for the treatment of multidrug-resistant Gram-negative nosocomial infections” (J Med Chem, 2013):
# Key:
# [1] = tested on: Canis familiaris; assay: Ratio of compound fAUC in beagle dog at 11 mg/kg, iv bid for 7 days to polymyxin B fAUC in beagle dog at 6 mg/kg, iv bid for 7 days; format: ADME, organism-based, Canis lupus familiaris; settings: in vivo, 168 h
# [2] = Ratio of fAUC in ICR mouse neutropenic infection model to MIC for Pseudomonas aeruginosa assessed during measurement of 1 log decrease parameter; format: functional
# [3] = Ratio of fAUC in ICR mouse neutropenic infection model to MIC for Pseudomonas aeruginosa assessed during measurement of statis parameter; format: functional
# [4] = Ratio of fAUC in ICR mouse neutropenic infection model to MIC for Pseudomonas aeruginosa assessed during measurement of 50% of maximal efficacy; format: functional
# [5] = Ratio of fAUC in ICR mouse neutropenic infection model to MIC for Pseudomonas aeruginosa assessed during measurement of exposure index required for 80%; format: functional
# [6] = Plasma protein binding in ICR mouse neutropenic infection model; format: ADME, cell-free; settings: read-out: PPB (converted)
# [7] = tested on: Pseudomonas aeruginosa; assay: Antibacterial activity against Pseudomonas aeruginosa 1402 assessed as growth inhibition by broth microdilution method; format: functional
# How it was run: (§1)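 CLSI broth microdilution MIC against P. aeruginosa 1401 (PA01) and 1402 (UC12120), the two strains used in the mouse thigh model.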
# [8] = tested on: Mus musculus; assay: fAUC in ICR mouse neutropenic infection model at 12.5 to 75 mg/kg, sc; format: ADME, organism-based; design: dose 12.5-75 mg/kg, route subcutaneous; settings: in vivo
# How it was run: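 Infected neutropenic female ICR mice (~25 g; cyclophosphamide 150 and 100 mg/kg IP at 4 and 1 days before inoculation) received single SC doses of 12.5–75 mg/kg. Six mice per time point were sampled by cardiac puncture at eight times over 12 h, and plasma was assayed by LC-MS.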
# [9] = Fraction unbound in beagle dog plasma; format: ADME, cell-free, Canis lupus familiaris
# [10] = tested on: Canis familiaris; assay: fAUC in beagle dog at 11 mg/kg, iv bid administered as bolus dose for 7 days measured at 1 to 7 days; format: ADME, organism-based, Canis lupus familiaris; design: dose 11 mg/kg, route intravenous; settings: in vivo
# [11] = tested on: Canis familiaris; assay: fAUC in beagle dog at 20 mg/kg, iv bid administered as bolus dose for 7 days measured at 1 to 7 days; format: ADME, organism-based, Canis lupus familiaris; design: dose 20 mg/kg, route intravenous; settings: in vivo
# [12] = tested on: Canis familiaris; assay: fAUC in beagle dog at 5 mg/kg, iv bid administered as bolus dose for 7 days measured at 1 to 7 days; format: ADME, organism-based, Canis lupus familiaris; design: dose 5 mg/kg, route intravenous; settings: in vivo
# [13] = Fraction unbound in Wistar Han rat plasma; format: ADME, cell-free
# [14] = tested on: Canis familiaris; assay: Nephrotoxicity in beagle dog assessed as incidence of necrotic kidney lesions at 5 to 20 mg/kg, iv bid administered as bolus dose for 7 days measured at 1 to 7 days by microscopic analysis; format: toxicity, organism-based, Canis lupus familiaris; design: route intravenous; settings: in vivo
# How it was run: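 Male and female Beagle dogs, 5–11 kg, received IV bolus twice daily (≥6 h apart) for 7 days at 0 (0.9% saline), 5, 11 or 20 mg/kg/day. Necropsy was the day after the last dose. Kidney proximal tubules were examined microscopically for degeneration/regeneration and graded in severity. Incidence is given as animals with lesions over animals tested.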
# [15] = tested on: Rattus norvegicus; assay: fAUC in Wistar Han rat at 8 mg/kg, iv bid administered as bolus dose for 7 days measured at 1 to 7 days; format: ADME, organism-based; design: dose 8 mg/kg, route intravenous; settings: in vivo
# [16] = tested on: Rattus norvegicus; assay: fAUC in Wistar Han rat at 4 mg/kg, iv bid administered as bolus dose for 7 days measured at 1 to 7 days; format: ADME, organism-based; design: dose 4 mg/kg, route intravenous; settings: in vivo
# [17] = tested on: Rattus norvegicus; assay: Nephrotoxicity in Wistar Han rat assessed as incidence of necrotic kidney lesions at 4 to 8 mg/kg, iv bid administered as bolus dose for 7 days measured at 1 to 7 days by microscopic analysis; format: toxicity, organism-based; design: route intravenous; settings: in vivo
# How it was run: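 Male Wistar Han IGS rats, 6–9 weeks old, received IV bolus twice daily (≥6 h apart) for 7 days at 0 (0.9% saline), 4 or 8 mg/kg/day. Necropsy was the day after the last dose. Kidneys were weighed and examined microscopically for proximal tubule epithelial degeneration/regeneration, graded minimal to severe. Incidence is given as animals with lesions over animals tested.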
# [18] = Cytotoxicity against human RPTEC after 24 hrs by LDH assay; format: cell-based; settings: RPTEC cells, read-out: TC50
# How it was run: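 Primary human renal proximal tubule epithelial cells in REGM (EGF, hydrocortisone, epinephrine, insulin, T3, transferrin, gentamycin/amphotericin-B, FBS). After 72 h of growth at 37 °C, 5% CO2, cells were exposed for 24 h to aqueous compound at 100, 67, 44, 30, 20 and 13 μM. LDH release into the supernatant was measured by kit and TC50 (μM) derived, with PMB and PMBN as controls.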
# [19] = tested on: Escherichia coli; assay: Antibacterial activity against polymyxin-sensitive Escherichia coli isolate 1 assessed as growth inhibition by broth microdilution method; format: functional
# [20] = tested on: Klebsiella pneumoniae; assay: Antibacterial activity against polymyxin-sensitive ESBL-positive Klebsiella pneumoniae clinical isolate 3700 assessed as growth inhibition by broth microdilution method; format: functional
# [21] = tested on: Acinetobacter baumannii; assay: Antibacterial activity against polymyxin-sensitive Acinetobacter baumannii clinical isolate 3167 assessed as growth inhibition by broth microdilution method; format: functional
# [22] = tested on: Acinetobacter baumannii; assay: Antibacterial activity against polymyxin-resistant Acinetobacter baumannii clinical isolate 1649 assessed as growth inhibition by broth microdilution method; format: functional
# [23] = tested on: Acinetobacter baumannii; assay: Bactericidal activity against polymyxin-resistant Acinetobacter baumannii clinical isolate 1649; format: functional
# [24] = tested on: Pseudomonas aeruginosa; assay: Antibacterial activity against polymyxin-sensitive Pseudomonas aeruginosa 1401 assessed as growth inhibition by broth microdilution method; format: functional; how it was run: as §1
# [25] = tested on: Pseudomonas aeruginosa; assay: Antibacterial activity against polymyxin-resistant Pseudomonas aeruginosa clinical isolate 1646 assessed as growth inhibition by broth microdilution method; format: functional
# How it was run: (§2)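 Test strain PA-1646 is a P. aeruginosa isolate with a mutated PmrAB two-component system. The system is constitutively active, so the modified lipid A moiety is constantly expressed on the cell surface, giving a polymyxin-resistant phenotype.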
# [26] = tested on: Pseudomonas aeruginosa; assay: Bactericidal activity against polymyxin-resistant Pseudomonas aeruginosa clinical isolate 1646; format: functional; how it was run: as §2
# [27] = tested on: Pseudomonas aeruginosa; assay: Antibacterial activity against polymyxin-resistant Pseudomonas aeruginosa clinical isolates assessed as growth inhibition by broth microdilution method
smiles,measurement,setting,value
CC(C)C[C@@H]1NC(=O)[C@@H](Cc2ccccc2)NC(=O)[C@H](CCN)NC(=O)[C@@H](NC(=O)[C@H](CN)NC(=O)[C@@H](NC(=O)[C@H](CCN)NC(=O)c2ccc(=O)n(-c3ccccc3)c2)[C@@H](C)O)CCNC(=O)[C@H]([C@@H](C)O)NC(=O)[C@H](CCN)NC(=O)[C@H](CCN)NC1=O,fAUC ratio,[1],1.5
same,fAUC/MIC,[2],109.63
same,fAUC/MIC,[3],85.26
same,fAUC/MIC,[4],87.92
same,fAUC/MIC,[5],157.55
same,fraction unbound,[6],0.54
same,MIC,[7],0.5 µg/mL
same,fAUC,[8],7200 ng·h/mL
same,fraction unbound,[9],0.58
same,fAUC,[10],64000 ng·h/mL
same,fAUC,[11],114000 ng·h/mL
same,fAUC,[12],20000 ng·h/mL
same,fraction unbound,[13],0.81
same,Activity,[14],Toxic
same,fAUC,[15],29000 ng·h/mL
same,fAUC,[16],13000 ng·h/mL
same,Activity,[17],Non-toxic
same,CC50 at 24 h,[18],> 100 µM
same,MIC50,[19],1 µg/mL
same,MIC90,[19],2 µg/mL
same,MIC50,[20],0.5 µg/mL
same,MIC90,[20],1 µg/mL
same,MIC50,[21],2 µg/mL
same,MIC90,[21],2 µg/mL
same,MIC50,[22],4 µg/mL
same,MIC90,[22],16 µg/mL
same,MBC,[23],2 µg/mL
same,MIC50,[24],1 µg/mL
same,MIC90,[24],2 µg/mL
same,MIC,[25],4 µg/mL
same,MIC50,[25],2 µg/mL
same,MBC,[26],8 µg/mL
same,MIC90,[27],8 µg/mL
